# From ChEMBL document CHEMBL1128588, “Synthesis and cytotoxicity of water-soluble ambrosin prodrug candidates” (1995)
# What was measured:
# Format in all cases: functional
# Settings in all cases: Homo sapiens
# [1] = tested on: MCF7; assay: The compound was evaluated for cytotoxicity against breast cancer cell line MCF-7
# How it was run: (§1)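 Tested within a panel of about 51 human cancer cell lines covering leukemia, non-small-cell lung and other tumour types. The value reported is GI50, the concentration giving 50% growth inhibition.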
# [2] = tested on: PC-3; assay: The compound was evaluated for cytotoxicity against prostate cancer cell line PC-3; how it was run: as §1
# [3] = tested on: OVCAR-5; assay: The compound was evaluated for cytotoxicity against ovarian cancer cell line OVCAR-5; how it was run: as §1
# [4] = tested on: SF-539; assay: The compound was evaluated for cytotoxicity against CNS cancer cell line CNS SF-539; how it was run: as §1
# [5] = tested on: HCT-116; assay: The compound was evaluated for cytotoxicity against colon cancer cell line HCT116; how it was run: as §1
# [6] = tested on: SN12C; assay: The compound was evaluated for cytotoxicity against renal cancer cell line SN12C; how it was run: as §1
# [7] = tested on: LOX IMVI; assay: The compound was evaluated for cytotoxicity against melanoma cell line LOX-IMVI; how it was run: as §1
# [8] = tested on: NCI-H522; assay: The compound was evaluated for cytotoxicity against lung cancer cell line NCI-H522; how it was run: as §1
SMILES,GI50 [1] [µM],GI50 [2] [µM],GI50 [3] [µM],GI50 [4] [µM],GI50 [5] [µM],GI50 [6] [µM],GI50 [7] [µM],GI50 [8] [µM]
C[C@H]1CC[C@H]2C(CN3CCCC3)C(=O)O[C@H]2[C@]2(C)C(=O)CC(N3CCCC3)[C@@H]12 (some centres undefined),4.2,20,6.3,9.1,3.8,11,3.3,1.8
C[C@H]1CC[C@H]2C(CN3CCCCC3)C(=O)O[C@H]2[C@]2(C)C(=O)CC(N3CCCCC3)[C@@H]12 (some centres undefined),4.7,8.5,22,5.4,1.8,8.1,3.6,1.1
C=C1C(=O)O[C@@H]2[C@H]1CC[C@H](C)[C@@H]1C=CC(=O)[C@@]21C [AMBROSIN],3.9,4.5,4.9,2.9,1.8,3.4,2.2,1
